{"source": "ChEMBL document CHEMBL1275434", "about": "“In vitro evaluation of CBR-2092, a novel rifamycin-quinolone hybrid antibiotic: studies of the mode of action in Staphylococcus aureus” (Antimicrob Agents Chemother, 2008)", "key": {"[1]": {"test_system": "Staphylococcus aureus", "assay": "Inhibition of cell wall synthesis in rifamycin-resistant Staphylococcus aureus CB370 harboring rpoB H481Y mutant gene assessed as decrease in [2,3-3H]D-alanine incorporation at 0.5 ug/ml", "type": "functional, organism-based", "method_in_brief": "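Time-course radiolabel incorporation in S. aureus cultures with test agent. Precursors: [methyl-3H]thymidine (DNA), [5,6-3H]uridine (RNA), L-[3,4,5-3H]leucine (protein), [2,3-3H]D-alanine (cell wall). At each time point, incorporation with agent is expressed relative to the DMSO-treated control culture as percent incorporation. Time-zero incorporation is set to 100%.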"}, "[2]": {"test_system": "Staphylococcus aureus", "assay": "Antimicrobial activity against rifampin-sensitive Staphylococcus aureus CB190 harboring rpoB D471Y mutant gene by broth microdilution method", "type": "functional", "method_in_brief": "(§1)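 CLSI broth microdilution MIC in cation-adjusted Mueller-Hinton (MHII) broth supplemented with 0.002% (vol/vol) polysorbate 80, included to limit compound loss to plastic surfaces.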"}, "[3]": {"test_system": "Staphylococcus aureus", "assay": "Antimicrobial activity against Staphylococcus aureus CB1522 harboring by broth microdilution method", "type": "functional"}, "[4]": {"test_system": "Staphylococcus aureus", "assay": "Antimicrobial activity against Staphylococcus aureus CB1887 harboring rpoB R484H, L520 deficient gyrA, […], R236 duplicated parC and parC H103Y mutant genes selected after ABT-719 exposure for 20 days by broth microdilution method", "type": "functional", "settings": "CB1887, 480 h", "method_in_brief": "(§2)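 CLSI broth microdilution MIC in MHII with 0.002% polysorbate 80 against strains from 20–21 days of stepwise passage of rifamycin- and/or quinolone-resistant parents; CBR-2092 passages used MHII with 0.002% polysorbate 80.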"}, "[5]": {"test_system": "Staphylococcus aureus", "assay": "Antimicrobial activity against Staphylococcus aureus CB1326 harboring rpoB H481Y and gyrA S784F mutant genes selected after 0.2 ug/ml drug exposure by broth microdilution method", "type": "functional", "method_in_brief": "(§3)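 CLSI broth microdilution MIC in cation-adjusted Mueller-Hinton (MHII) broth with 0.002% (vol/vol) polysorbate 80. Single-step mutants were selected on agar […], purified by drug-free passage, their phenotype re-verified, and resistance loci sequenced.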"}, "[6]": {"test_system": "Staphylococcus aureus", "assay": "Antimicrobial activity against Staphylococcus aureus CB1416 harboring rpo BH481Y and gyrA L795S mutant genes selected after 0.1 ug/ml drug exposure by broth microdilution method"}, "[7]": {"test_system": "Staphylococcus aureus", "assay": "Antimicrobial activity against Staphylococcus aureus CB1430 harboring rpoB H481Y, parE E474K and gyrA S84L mutant genes selected after 0.18 ug/ml drug exposure by broth microdilution method", "type": "functional", "method_in_brief": "as §3"}, "[8]": {"test_system": "Staphylococcus aureus", "assay": "Antimicrobial activity against Staphylococcus aureus CB1882 harboring rpoB R484H mutant gene, L520 deficient gyrA gene and R236 duplicated parC gene", "type": "functional"}, "[9]": {"test_system": "Staphylococcus aureus", "assay": "Antimicrobial activity against Staphylococcus aureus CB1335 harboring rpoB H481Y, parC S80F, parE E474Q and gyrA S84L mutant genes selected after 0.8 ug/ml drug exposure by broth microdilution method", "type": "functional"}, "[10]": {"test_system": "Staphylococcus aureus", "assay": "Antimicrobial activity against Staphylococcus aureus CB1524 harboring rpoB H481Y and gyrA G773V mutant genes selected after 0.25 ug/ml drug exposure by broth microdilution method", "type": "functional", "method_in_brief": "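CLSI broth microdilution in cation-adjusted Mueller-Hinton (MHII) broth supplemented with 0.002% (vol/vol) polysorbate 80 to limit compound loss to plastic. Strains are spontaneous single-step mutants isolated on agar from an rpoB H481Y parent (RN4220 background), purified through drug-free passage with the resistance phenotype re-verified as stable before testing; target loci genotyped by PCR amplification and sequencing.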"}, "[11]": {"test_system": "Staphylococcus aureus", "assay": "Activity at Staphylococcus aureus DNA topoisomerase 4 subunit ParC S80F mutant"}, "[12]": {"assay": "Inhibition of Staphylococcus aureus RpoB H481Y mutant", "method_in_brief": "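Recombinant S. aureus σA RNA polymerase holoenzyme carrying RpoB H481Y. Single-round transcription of the pGL2B-T7A1-G-less template. The 272-nt G-less RNA product is quantified by gel electrophoresis. IC50 is the concentration that inhibits 50% of product formed without inhibitor.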"}, "[13]": {"test_system": "Staphylococcus aureus", "assay": "Antimicrobial activity against Staphylococcus aureus CB1417 harboring rpoB H481Y and gyrA G532V mutant genes selected after 0.1 ug/ml drug exposure by broth microdilution method"}, "[14]": {"test_system": "Staphylococcus aureus", "assay": "Antimicrobial activity against Staphylococcus aureus CB1419 harboring rpoB H481Y and gyrA G572D mutant genes selected after 0.1 ug/ml drug exposure by broth microdilution method"}, "[15]": {"test_system": "Staphylococcus aureus", "assay": "Inhibition of DNA synthesis in rifamycin-resistant Staphylococcus aureus CB370 harboring rpoB H481Y mutant gene assessed as decrease in [methyl-3H]thymidine incorporation at 0.5 ug/ml", "type": "functional, organism-based", "method_in_brief": "(§4)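 Macromolecular synthesis time course in S. aureus, measuring incorporation of [methyl-3H]thymidine (DNA), [5,6-3H]uridine (RNA) or [2,3-3H]D-alanine (cell wall). At each time point, incorporation is expressed as percent of the DMSO-treated control culture. Incorporation at time zero is set to 100%.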"}, "[16]": {"test_system": "Staphylococcus aureus", "assay": "Antimicrobial activity against Staphylococcus aureus CB1880 harboring rpoB R484H mutant gene", "type": "functional"}, "[17]": {"test_system": "Staphylococcus aureus", "assay": "Antimicrobial activity against Staphylococcus aureus CB370 harboring rpoB H481Y mutant gene by broth microdilution method", "type": "functional", "method_in_brief": "as §1"}, "[18]": {"test_system": "Staphylococcus aureus", "assay": "Antimicrobial activity against Staphylococcus aureus CB1421 harboring rpoB H481Y, parC S80F and gyrA S84L mutant genes selected after 0.18 ug/ml drug exposure by broth microdilution method", "type": "functional", "method_in_brief": "as §3"}, "[19]": {"test_system": "Staphylococcus aureus", "assay": "Antimicrobial activity against rifampin-sensitive Staphylococcus aureus CB190 harboring rpoB D471G mutant gene by broth microdilution method", "type": "functional", "method_in_brief": "as §1"}, "[20]": {"test_system": "Staphylococcus aureus", "assay": "Antimicrobial activity against Staphylococcus aureus CB812 harboring rpo B H481Y and gyrA S84L mutant genes by broth microdilution method", "type": "functional", "method_in_brief": "as §1"}, "[21]": {"test_system": "Staphylococcus aureus", "assay": "Antimicrobial activity against Staphylococcus aureus CB1952 harboring rpoB S486L, gyrA […], gyrA E88Q, gyrA G532S, parC S80F, parC E84L mutant genes selected after CBR-2092 exposure for 21 days by broth microdilution method", "type": "functional", "settings": "CB1952, 504 h", "method_in_brief": "as §2"}, "[22]": {"test_system": "Staphylococcus aureus", "assay": "Inhibition of RNA synthesis in quinolone-resistant Staphylococcus aureus CB814 harboring gyrA S84L and parC S80F mutant genes assessed as decrease in [5,6-3H]uridine incorporation at 0.5 ug/ml", "type": "functional, organism-based", "method_in_brief": "as §4"}, "[23]": {"test_system": "Staphylococcus aureus", "assay": "Antimicrobial activity against Staphylococcus aureus CB1880 harboring rpoB R484H mutant gene by broth microdilution method", "type": "functional", "method_in_brief": "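CLSI broth microdilution MIC in MHII broth with 0.002% (vol/vol) polysorbate 80. Isolates came from daily stepwise broth passage at sub-MIC drug (MHII without polysorbate 80, 10^6 CFU/ml inoculum, 20–24 h shaking at 37°C), were purified drug-free, and were sequenced at target loci.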"}, "[24]": {"test_system": "Staphylococcus aureus", "assay": "Antimicrobial activity against Staphylococcus aureus CB814 harboring gyrA […] and parc S80F mutant genes by broth microdilution method", "type": "functional", "method_in_brief": "as §1"}, "[25]": {"assay": "Inhibition of Staphylococcus aureus wild-type RNA polymerase RpoB", "method_in_brief": "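Recombinant S. aureus σA RNA polymerase holoenzyme in a single-round transcription assay using the pGL2B-T7A1-G-less template. The 272-nucleotide G-less RNA product was quantified by gel electrophoresis. IC50 is the concentration halving the product formed without test agent.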"}, "[26]": {"test_system": "Staphylococcus aureus", "assay": "Inhibition of DNA synthesis in Staphylococcus aureus CB190 assessed as decrease in [methyl-3H]thymidine incorporation at 0.5 ug/ml", "type": "functional, organism-based"}}, "note": "Active and inactive are the calls of the source. The rule behind the calls is not given here."}
{"smiles": "CO[C@H]1/C=C/O[C@@]2(C)Oc3c(C)c(O)c4c(O)c(c(/C=N/N5CCC(N(C)C6([C@@H]7CCN(c8c(F)cn9c(=O)c(C(=O)O)cc(C%10CC%10)c9c8C)C7)CC6)CC5)c(O)c4c3C2=O)NC(=O)/C(C)=C\\C=C\\[C@H](C)[C@H](O)[C@@H](C)[C@@H](O)[C@@H](C)[C@H](OC(C)=O)[C@@H]1C", "values": [{"measurement": "Activity", "setting": "[1]", "value": "Active"}, {"measurement": "MIC", "setting": "[2]", "value": 0.25, "unit": "µg/mL"}, {"measurement": "MIC", "setting": "[3]", "value": 0.25, "unit": "µg/mL"}, {"measurement": "MIC", "setting": "[4]", "value": "> 250", "unit": "µg/mL"}, {"measurement": "MIC", "setting": "[5]", "value": 0.5, "unit": "µg/mL"}, {"measurement": "MIC", "setting": "[6]", "value": 0.5, "unit": "µg/mL"}, {"measurement": "MIC", "setting": "[7]", "value": 16, "unit": "µg/mL"}, {"measurement": "Time", "setting": "[8]", "value": 45, "unit": "min"}, {"measurement": "MIC", "setting": "[9]", "value": "> 16", "unit": "µg/mL"}, {"measurement": "MIC", "setting": "[10]", "value": 2, "unit": "µg/mL"}, {"measurement": "CC50", "setting": "[11]", "value": 2700, "unit": "nM"}, {"measurement": "IC50", "setting": "[12]", "value": "> 25000", "unit": "nM"}, {"measurement": "MIC", "setting": "[13]", "value": 0.5, "unit": "µg/mL"}, {"measurement": "MIC", "setting": "[14]", "value": 1, "unit": "µg/mL"}, {"measurement": "Activity", "setting": "[15]", "value": "Active"}, {"measurement": "Time", "setting": "[16]", "value": 43, "unit": "min"}, {"measurement": "MIC", "setting": "[17]", "value": 0.12, "unit": "µg/mL"}, {"measurement": "MIC", "setting": "[18]", "value": 1, "unit": "µg/mL"}, {"measurement": "MIC", "setting": "[19]", "value": 0.25, "unit": "µg/mL"}, {"measurement": "MIC", "setting": "[20]", "value": 0.5, "unit": "µg/mL"}, {"measurement": "MIC", "setting": "[21]", "value": 31, "unit": "µg/mL"}, {"measurement": "Activity", "setting": "[22]", "value": "Active"}, {"measurement": "MIC", "setting": "[23]", "value": 0.12, "unit": "µg/mL"}, {"measurement": "MIC", "setting": "[24]", "value": 0.015, "unit": "µg/mL"}, {"measurement": "IC50", "setting": "[25]", "value": 34, "unit": "nM"}, {"measurement": "Activity", "setting": "[26]", "value": "Active"}]}
